An excerpt weighted towards active compounds, which were near 2.1% of everything screened.
IMP-1 inh: blocks Pseudomonas aeruginosa IMP-1 metallo-beta-lactamase; 290,000 compounds, 0.45% hits; inhibition, % at 5.6 µM; purified IMP-1, nitrocefin hydrolysis, epi-absorbance fluorescence;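 active = inhibition above the mean plus 3 SD of all compounds in the same screening run, cut at about 4.5% in these data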
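Assay system: purified IMP-1; Quantity: IMP-1 0.2 nM before substrate addition; Medium: HEPES buffer pH 7.1 with ZnSO4 and Brij 35; Incubation: 15 min enzyme–compound preincubation, then 25 min nitrocefin reaction, 25 °C; Signal: fluorescence quenching readout, ex 480/em 530 nm; Controls: DMSO with and without IMP-1; Repeats: singlicate testing.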
CRFBP-R2 block: CRF-BP/CRF-R2 complex antagonism; HEK293 CRF-R2/CRF-BP, CRF-induced calcium fluorescence; inhibition, % at 11.8 µM; 350,000 compounds, 0.59% hits;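 active = inhibition of the ligand-induced calcium signal above about 50% at the single tested concentration, limit read from the data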
TRPML3 ag: agonists of human TRPML3 channel | Q8TDD5 | HEK293 TRPML3-YFP, Fluo-8 calcium fluorescence; 100% = the carbachol control signal | activation, % at 3 µM | 220,000 compounds, 0.29% hits;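 active = activation above its plate's cutoff, the mean activation of the plate's test wells plus 3 SD, cut at about 12% in these data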
Target sequence (Q8TDD5 whole entry, looked up): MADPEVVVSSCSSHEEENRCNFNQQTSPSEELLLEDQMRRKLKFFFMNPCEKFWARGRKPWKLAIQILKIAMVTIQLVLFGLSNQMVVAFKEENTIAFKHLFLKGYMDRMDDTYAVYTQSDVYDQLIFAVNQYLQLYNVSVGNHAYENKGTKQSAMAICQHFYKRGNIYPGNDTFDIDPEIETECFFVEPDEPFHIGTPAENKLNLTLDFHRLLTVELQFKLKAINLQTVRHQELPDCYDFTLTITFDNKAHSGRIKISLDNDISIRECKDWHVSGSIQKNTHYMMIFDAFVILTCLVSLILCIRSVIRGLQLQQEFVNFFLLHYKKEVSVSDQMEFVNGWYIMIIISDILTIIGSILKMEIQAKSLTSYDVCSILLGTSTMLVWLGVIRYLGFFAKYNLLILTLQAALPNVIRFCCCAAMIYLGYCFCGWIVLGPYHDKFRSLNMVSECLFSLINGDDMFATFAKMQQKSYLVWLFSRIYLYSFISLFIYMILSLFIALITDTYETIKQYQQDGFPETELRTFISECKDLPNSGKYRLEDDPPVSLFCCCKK
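Test system: TRPML3-YFP stable HEK293 cells. Doses: single point at 3 µM. Incubation: dye loading 1 h 37 °C then 30 min ambient, 125 s read. Signal: Fluo-8 calcium dye fluorescence, ex 470-495, em 515-575 nm. Measure: percent activation from peak-to-basal fluorescence ratio, scaled between DMSO and carbachol.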
zfTRPN1 agonist: zebrafish TRPN1 (NompC) channel agonism; activation, % at 3 µM; 220,000 compounds, 0.18% hits; HEK293 zebrafish TRPN1-YFP, Fluo-8 calcium fluorescence; 100% = response to 87 µM carbachol;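 active = activation above its plate's cutoff, the mean activation of test wells on that plate plus 3 SD, cut at about 19% in these data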
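Assay system: Zebrafish TRPN1-YFP in HEK293 cells | Incubation: Dye loading 1 h at 37 °C, then 30 min room temperature | Measured by: Kinetic Fluo-8 fluorescence, ex 470-495, em 515-575 nm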
VIM-2 inh: blocks Pseudomonas aeruginosa VIM-2 metallo-beta-lactamase; purified VIM-2, nitrocefin hydrolysis, epi-absorbance fluorescence; inhibition, % at 5.6 µM; 290,000 compounds, 0.89% hits;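 active = inhibition above the mean of all tested compounds plus 3 SD, cutoff set per screening run, cut at about 7.5% in these data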;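 also: red hydrolysis product quenches plate fluorescence so inhibitors raise well fluorescence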
CRFBP-R2 agonist: CRF-BP/CRF-R2 complex agonism | HEK293 CRF-R2/CRF-BP, calcium dye fluorescence (FLIPR); percent of saturating CRF peptide response | activation, % at 13.2 µM | 350,000 compounds, 0.46% hits | AID 588473;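 active = activation of at least 50%, plus an integration ratio under a set limit after plate pattern correction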
A number is an active result.

For O=C(NCCOc1ccccc1Cl)c1ccc2c(c1)S(=O)(=O)c1cc(Cl)ccc1C2=O the results were CRFBP-R2 block inactive and CRFBP-R2 agonist inactive.
O=S(=O)(NC1CCCCC1N1CCN(c2ccc(F)cc2)CC1)c1ccccc1 (stereo not drawn) was read as IMP-1 inh inactive, CRFBP-R2 block inactive, VIM-2 inh inactive and CRFBP-R2 agonist inactive.
Screening O=C1c2cccc3c([N+](=O)[O-])ccc(c23)C(=O)N1c1ccccn1 returned IMP-1 inh inactive, CRFBP-R2 block 60.1, TRPML3 ag inactive, zfTRPN1 agonist inactive, VIM-2 inh inactive and CRFBP-R2 agonist inactive.
For CC1=NN(c2ccccc2)C(=O)/C1=C\C=C1\N(C)c2ccccc2C1(C)C the results were IMP-1 inh inactive, CRFBP-R2 block inactive, TRPML3 ag inactive, zfTRPN1 agonist inactive, VIM-2 inh inactive and CRFBP-R2 agonist inactive.
Screening CCCN(C(=O)CSc1n[nH]c(-c2ccc(OC)cc2)n1)c1c(N)n(Cc2ccccc2)c(=O)[nH]c1=O returned CRFBP-R2 block 59 and CRFBP-R2 agonist inactive.
For Cc1cc(SCC(=O)Nc2ccccc2C)nc(C)n1 the results were IMP-1 inh inactive, CRFBP-R2 block inactive, TRPML3 ag inactive, zfTRPN1 agonist inactive, VIM-2 inh inactive and CRFBP-R2 agonist inactive.
`Cc1cc(=O)oc2c(C)c(OCC(=O)NCCCN3CCOCC3)ccc12` gave IMP-1 inh inactive, CRFBP-R2 block inactive, VIM-2 inh 7.8 and CRFBP-R2 agonist inactive.
Screening Cc1ccc(COc2cccc3c2CCN(Cc2ccc(F)cc2)C3=O)cc1 returned IMP-1 inh inactive, CRFBP-R2 block inactive, TRPML3 ag inactive, zfTRPN1 agonist inactive, VIM-2 inh inactive and CRFBP-R2 agonist inactive.
`CN(CCOc1ccc(Cl)cc1)C(=O)C1CCN(C(=O)c2ccc(Cl)cc2)CC1` gave IMP-1 inh inactive, CRFBP-R2 block 120, VIM-2 inh inactive and CRFBP-R2 agonist inactive.
`NC(CSC(c1ccccc1)(c1ccccc1)c1ccc2c(c1)OCO2)C(=O)O` (stereo not drawn) gave CRFBP-R2 block inactive and CRFBP-R2 agonist inactive.
`O=C(COC(=O)c1ccco1)Nc1cccc(S(=O)(=O)N2CCOCC2)c1` gave CRFBP-R2 block inactive and CRFBP-R2 agonist inactive.
Screening CCCCN1C(=O)/C(=C2\SC(N3CCOCC3)=NC2=O)c2ccccc21 returned IMP-1 inh inactive, CRFBP-R2 block inactive, VIM-2 inh inactive and CRFBP-R2 agonist inactive.
For O=c1[nH]c2c(s1)C(c1ccc(O)cc1)C1C3CCC(C3)C1S2 (stereo not drawn) the results were IMP-1 inh inactive, CRFBP-R2 block inactive, TRPML3 ag inactive, zfTRPN1 agonist inactive, VIM-2 inh inactive and CRFBP-R2 agonist inactive.
For CCCC1CC(C#N)N(N(C)C)C1=C(C#N)C#N (stereo not drawn) the results were IMP-1 inh inactive, CRFBP-R2 block 52, TRPML3 ag inactive, zfTRPN1 agonist inactive, VIM-2 inh inactive and CRFBP-R2 agonist inactive.
Screening C1=C(CCNc2ncnc3c2[nH]c2ccccc23)CCCC1 returned IMP-1 inh inactive, CRFBP-R2 block inactive, TRPML3 ag inactive, zfTRPN1 agonist 21, VIM-2 inh inactive and CRFBP-R2 agonist inactive.
`CC1(C)CC(NC(=O)C2CCN(S(=O)(=O)c3cccc(C(F)(F)F)c3)CC2)CC(C)(C)N1` gave CRFBP-R2 block inactive and CRFBP-R2 agonist inactive.
For Cc1ccc(Oc2ccc(C(=O)NCc3ccncc3)cc2)cc1 the results were IMP-1 inh inactive, CRFBP-R2 block 78.9, TRPML3 ag inactive, zfTRPN1 agonist inactive, VIM-2 inh inactive and CRFBP-R2 agonist inactive.
Screening CCCCS(=O)(=O)N1CCC(C(=O)Oc2ccc(Cl)cc2)CC1 returned IMP-1 inh inactive, CRFBP-R2 block inactive, VIM-2 inh inactive and CRFBP-R2 agonist inactive.
Screening Cc1cc(C)cc(Nc2c(F)c(F)c(F)c(F)c2C(=O)O)c1 returned IMP-1 inh inactive, CRFBP-R2 block 52, TRPML3 ag inactive, zfTRPN1 agonist inactive, VIM-2 inh inactive and CRFBP-R2 agonist inactive.
Screening Cc1ccc(NC(=O)c2ccc(Cl)cc2Cl)cc1O returned IMP-1 inh inactive, CRFBP-R2 block inactive, TRPML3 ag inactive, zfTRPN1 agonist inactive, VIM-2 inh inactive and CRFBP-R2 agonist inactive.
CC(C)(C)c1ccc(SCCc2cccnc2)cc1 was read as IMP-1 inh inactive, CRFBP-R2 block 71, TRPML3 ag inactive, zfTRPN1 agonist inactive, VIM-2 inh inactive and CRFBP-R2 agonist inactive.
For O=C(OCc1ccc2c(c1)OCO2)c1cccc(S(=O)(=O)N2CCCCC2)c1 the results were IMP-1 inh inactive, CRFBP-R2 block inactive, TRPML3 ag inactive, zfTRPN1 agonist inactive, VIM-2 inh inactive and CRFBP-R2 agonist inactive.
CCOC(=O)C1=NN(C(=O)c2ccc(C)cc2)C(O)(c2ccc(Cl)cc2)C1 (stereo not drawn) was read as IMP-1 inh inactive, CRFBP-R2 block inactive, TRPML3 ag 18, zfTRPN1 agonist 25, VIM-2 inh inactive and CRFBP-R2 agonist 90.
`CC(=O)c1ccc(N2CCN(C(=O)Cn3cnc(S(=O)(=O)N4CCCCC4)c3)CC2)cc1` gave IMP-1 inh inactive, CRFBP-R2 block inactive, VIM-2 inh inactive and CRFBP-R2 agonist inactive.
`CC1=C/C(=N\OS(=O)(=O)c2ccccc2)C(C(C)C)=CC1=O` gave IMP-1 inh inactive, CRFBP-R2 block inactive, TRPML3 ag 35, zfTRPN1 agonist inactive, VIM-2 inh inactive and CRFBP-R2 agonist inactive.
Screening CCOC(=O)N1CCc2[nH]c3ccc(C)cc3c2C1 returned IMP-1 inh inactive, CRFBP-R2 block inactive, TRPML3 ag inactive, zfTRPN1 agonist inactive, VIM-2 inh 8.8 and CRFBP-R2 agonist inactive.
Screening CCOC(=O)N1CCN(c2c(-c3ccc(C(C)C)cc3)c(=O)c2=O)CC1 returned IMP-1 inh 5.3, CRFBP-R2 block inactive, TRPML3 ag inactive, zfTRPN1 agonist inactive, VIM-2 inh inactive and CRFBP-R2 agonist inactive.
CC1CCCCN1S(=O)(=O)c1ccc(C(=O)Nc2nnc(-c3ccccc3Cl)o2)cc1 (stereo not drawn) was read as IMP-1 inh inactive, CRFBP-R2 block inactive, TRPML3 ag inactive, zfTRPN1 agonist inactive, VIM-2 inh inactive and CRFBP-R2 agonist inactive.
CC(=O)OC1CC(c2cc(C(C)(C)C)c(O)c(C(C)(C)C)c2)=NO1 (stereo not drawn) was read as IMP-1 inh inactive, CRFBP-R2 block inactive, TRPML3 ag inactive, zfTRPN1 agonist inactive, VIM-2 inh inactive and CRFBP-R2 agonist inactive.
`COCCn1c(SCC(=O)NC2CCCC(C)C2C)nc2ccccc2c1=O` (stereo not drawn) gave CRFBP-R2 block inactive and CRFBP-R2 agonist inactive.
CN(/N=C/c1cc(Br)cc(Br)c1O)c1ccccc1 was read as IMP-1 inh 8.3, CRFBP-R2 block inactive, VIM-2 inh inactive and CRFBP-R2 agonist inactive.
`CC(=O)c1cccc(NC(=O)C(C)OC(=O)c2ccc(Br)o2)c1` (stereo not drawn) gave CRFBP-R2 block inactive and CRFBP-R2 agonist inactive.

Screens as filed in PubChem BioAssay.
